{"source": "paper PMC11040122", "about": "(Heliyon, 2024)"}
{"test_system": "Sf9 cells", "assay": "In vitro toxicity / cell growth inhibition rate", "format": "cell-based, Spodoptera frugiperda", "settings": "MTT assay, 72 h of treatment", "outline": "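Sf9 cells (2 × 10^4 cells/mL) in Grace's medium with 10 % FBS, exposed in triplicate to test compound (0.5–100 μM, from DMSO stocks); DMSO negative control. Incubated at 30 °C, humidified, no CO2, for 3–5 days until control wells near confluent. MTT (5 mg/mL) added for 4 h at 30 °C, formazan dissolved in DMSO, A570 read. IR = (1 − At/Ac) × 100; mean ± SD.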", "units": {"%IR At 100 μM (percent inhibition of cell growth rate)": "%"}}
{"smiles": "COc1c(O)cc2oc3cc(O)c(CC=C(C)C)c(O)c3c(=O)c2c1CC=C(C)C", "note": "[Alpha-mangostin]", "%IR At 100 μM (percent inhibition of cell growth rate)": 52.18}
{"test_system": "SlSCP-2", "assay": "not given", "settings": "read-out: IC50 values reported for natural compounds; cited from earlier work", "units": {"IC50": "µM"}}
{"smiles": "CC(C)CCC[C@@H](C)[C@H]1CC[C@H]2[C@@H]3CC=C4C[C@@H](O)CC[C@]4(C)[C@H]3CC[C@]12C", "note": "[cholesterol]", "IC50": 50.1}
{"smiles": "CCCCCCCCCCCCCCCC(=O)O", "note": "[palmitic acid]", "IC50": 59.1}
{"smiles": "CCCCCCCCCCCCCCCCCC(=O)O", "note": "[stearic acid]", "IC50": 39.8}
{"smiles": "CCCCCCCC/C=C\\CCCCCCCC(=O)O", "note": "[oleic acid]", "IC50": 24.4}
{"smiles": "CCCCC/C=C\\C/C=C\\C/C=C\\C/C=C\\CCCC(=O)O", "note": "[arachidonate]", "IC50": 18.1}
